Source: ChEMBL document CHEMBL1140316, “Synthesis and immunosuppressive activity of new artemisinin derivatives. 1. [12(beta or alpha)-Dihydroartemisininoxy]phen(ox)yl aliphatic acids and esters” (J Med Chem, 2005)

Experiments:
Mus musculus [1] = species on record: Mus musculus; experiment: Ratio of concentration that reduced cell viability to inhibitory concentration for ConA-induced T cell proliferation; type: functional
[2] = In vitro concentration of compound required to inhibit LPS-induced B cell proliferation to 50% in BALB/c mice; type: functional, cell-based; conditions: Mus musculus
Summary of the method: (§1)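 Fresh spleen cells from male BALB/c mice (7–9 weeks); 5 × 10^5 cells per well in RPMI 1640 with 10% FBS, penicillin/streptomycin, 37 °C, 5% CO2, 48 h, with test compounds at varied concentrations. Stimulated with 5 µg/mL ConA (T cells) or 10 µg/mL LPS (B cells). Proliferation read as [3H]thymidine uptake over an 8 h pulse (20 kBq/well), scintillation counting. IC50 is the concentration that inhibits proliferation to 50% of control.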

Mus musculus [3] = species on record: Mus musculus; experiment: In vitro concentration of compound required to reduced spleen cell viability to 50% in BALB/c mice; type: functional
Summary of the method: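 Male BALB/c mouse spleen cells (7–9 weeks), erythrocytes lysed with ammonium chloride, 5 × 10^5 cells per well in RPMI 1640/10% FBS with antibiotics. Exposed to a range of compound concentrations for 48 h at 37 °C, 5% CO2. MTT (5 mg/mL stock) added for the final 5 h, then SDS/DMF lysis buffer (pH 7.2) for 6–7 h. Absorbance read at 570 nm; CC50 is the concentration reducing viability to 50%.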

Mus musculus [4] = species on record: Mus musculus; experiment: Ratio of concentration that reduced cell viability to inhibitory concentration for LPS-induced B cell proliferation; type: functional
T-cell = experiment: In vitro concentration of compound required to inhibit ConA-induced T cell proliferation to 50% in BALB/c mice; type: functional, cell-based; conditions: Mus musculus; summary of the method: as §1

Row | SMILES | Selectivity index (Mus musculus [1]) | IC50 [2] [µM] | CC50 (Mus musculus [3]) [µM] | Selectivity index (Mus musculus [4]) | IC50 (T-cell) [µM]
1 | C[C@H]1[C@@H](Oc2ccc(CC(=O)O)cc2)O[C@@H]2O[C@]3(C)CCC4[C@H](C)CC[C@@H]1[C@]42OO3 (some centres not stated) | >9 | 10.2 | > 100 | >10 | 11.8
2 | C[C@H]1[C@@H](Oc2cccc(OC(=O)CCC(=O)O)c2)O[C@@H]2O[C@]3(C)CCC4[C@H](C)CC[C@@H]1[C@]42OO3 (some centres not stated) | 161 | 0.265 | 52.7 | 199 | 0.327
3 | CCOC(=O)CNC(=O)c1ccc(O[C@H]2O[C@@H]3O[C@]4(C)CC[C@H]5[C@H](C)CC[C@@H]([C@H]2C)[C@@]35OO4)cc1 | 51 | 0.0537 | 130 | 2421 | 2.53
4 | CC(Oc1cccc(OC2O[C@@H]3O[C@]4(C)CC[C@H]5[C@H](C)CC[C@@H]([C@H]2C)[C@@]35OO4)c1)C(=O)O (some centres not stated) | 4 | 0.74 | 35.1 | 47 | 8.6
5 | CCOC(=O)C(C)Oc1ccc(OC2O[C@@H]3OC4(C)CCC5[C@H](C)CC[C@@H]([C@H]2C)[C@]53OO4)cc1 (single isomer, unassigned) | >385 | 0.85 | > 100 | >118 | 0.26
6 | CC(C(=O)O)c1ccc(O[C@H]2O[C@@H]3OC4(C)CCC5[C@H](C)CC[C@@H]([C@H]2C)[C@]53OO4)cc1 (single isomer, unassigned) | 17 | 8.6 | 59.6 | 7 | 3.6
7 | CC(Oc1cccc(O[C@@H]2OC3OC4(C)CCC5[C@H](C)CC[C@@H]([C@H]2C)[C@@]35OO4)c1)C(=O)O (single isomer, unassigned) | 1 | 1.05 | 5.54 | 5 | 7.64
8 | C[C@H]1[C@@H](Oc2ccc(OCC(=O)O)cc2)OC2OC3(C)CCC4[C@H](C)CC[C@@H]1[C@@]24OO3 (single isomer, unassigned) | 66 | 5.98 | 354 | 59 | 5.34
9 | COC(=O)Cc1ccc(O[C@H]2O[C@@H]3OC4(C)CCC5[C@H](C)CC[C@@H]([C@H]2C)[C@]53OO4)cc1 (single isomer, unassigned) | 11 | 0.179 | 8 | 45 | 0.713
10 | COc1ccccc1OC(=O)C(C)Oc1cccc(O[C@H]2O[C@@H]3OC4(C)CC[C@H]5[C@H](C)CC[C@@H]([C@H]2C)[C@@]35OO4)c1 (single isomer, unassigned) | 1 | 0.57 | 2.99 | 5 | 4.12
11 | CCOC(=O)C(C)Oc1cccc(OC2OC3OC4(C)CC[C@H]5[C@H](C)CC[C@@H]([C@H]2C)[C@@]35OO4)c1 (single isomer, unassigned) | 1 | 0.35 | 1.36 | 4 | 1.73
12 | CC(Oc1ccc(OC2O[C@@H]3OC4(C)CC[C@H]5[C@H](C)CC[C@@H]([C@H]2C)[C@@]35OO4)cc1)C(=O)O (single isomer, unassigned) | >14 | 0.86 | > 100 | >116 | 7.27
13 | C[C@H]1[C@@H](Oc2ccc(OCC(=O)OCCN(C)C)cc2)O[C@@H]2OC3(C)CC[C@H]4[C@H](C)CC[C@@H]1[C@@]24OO3 (single isomer, unassigned) | 1 | 0.0496 | 2.08 | 42 | 1.96
14 | COC(=O)CCc1ccc(O[C@H]2O[C@@H]3OC4(C)CC[C@H]5[C@H](C)CC[C@@H]([C@H]2C)[C@@]35OO4)cc1 (single isomer, unassigned) | 302 | 0.0178 | 41.7 | 2343 | 0.138
15 | COc1ccccc1OC(=O)C(C)Oc1ccc(O[C@H]2O[C@@H]3OC4(C)CC[C@H]5[C@H](C)CC[C@@H]([C@H]2C)[C@@]35OO4)cc1 (single isomer, unassigned) | 17 | 0.27 | 39.1 | 145 | 2.33
16 | COC(=O)C(C)c1ccc(O[C@H]2O[C@@H]3OC4(C)CC[C@H]5[C@H](C)CC[C@@H]([C@H]2C)[C@@]35OO4)cc1 (single isomer, unassigned) | 477 | 0.78 | 6.53 | 8 | 0.0137
17 | COC(=O)COc1ccc(O[C@H]2OC3OC4(C)CC[C@H]5[C@H](C)CC[C@@H]([C@H]2C)[C@@]35OO4)cc1 (single isomer, unassigned) | 848 | 0.00727 | 207 | 28473 | 0.244
18 | C[C@H]1[C@@H](Oc2ccc(CCC(=O)O)cc2)O[C@@H]2OC3(C)CC[C@H]4[C@H](C)CC[C@@H]1[C@@]24OO3 (single isomer, unassigned) | 3 | 0.107 | 10.4 | 97 | 4
19 | CCOC(=O)C(C)Oc1cccc(O[C@H]2O[C@@H]3OC4(C)CC[C@H]5[C@H](C)CC[C@@H]([C@H]2C)[C@@]35OO4)c1 (single isomer, unassigned) | 1 | 0.56 | 2.99 | 5 | 3.59
20 | CO[C@H]1O[C@@H]2O[C@@]3(C)CC[C@H]4[C@H](C)CC[C@@H]([C@H]1C)[C@@]24OO3 [ARTEMETHER] | 23 | 1.78 | 86 | 48 | 3.82
21 | C[C@@H]1CC[C@H]2[C@@H](C)C(=O)O[C@@H]3O[C@@]4(C)CC[C@@H]1[C@]32OO4 [ARTEMISININ] | 6 | 8.96 | 28.3 | 3 | 4.43
22 | C[C@H]1[C@H](OC(=O)CCC(=O)O)O[C@@H]2O[C@@]3(C)CC[C@H]4[C@H](C)CC[C@@H]1[C@@]24OO3 [ARTESUNATE] | 7 | 0.989 | 32.9 | 33 | 4.58
23 | C/C=C/C[C@@H](C)[C@@H](O)[C@H]1C(=O)N[C@@H](CC)C(=O)N(C)CC(=O)N(C)[C@@H](CC(C)C)C(=O)N[C@@H](C(C)C)C(=O)N(C)[C@@H](CC(C)C)C(=O)N[C@@H](C)C(=O)N[C@H](C)C(=O)N(C)[C@@H](CC(C)C)C(=O)N(C)[C@@H](CC(C)C)C(=O)N(C)[C@@H](C(C)C)C(=O)N1C [CYCLOSPORINE] | 963 | – | – | 7 | –
